Results on 93 molecules are retold here after PubChem BioAssay AID1325 (NMMLSC, 2008).

About 200 (0.11%) of roughly 190,000 compounds were called active.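 Rule for the calls: active = inhibition above 80%; inactive = the rest.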 The entries come from a sample that favours actives as a whole.

Broad substrate specificity ATP-binding cassette transporter ABCG2 (Homo sapiens), sequence (Q9UNQ0 whole entry, looked up): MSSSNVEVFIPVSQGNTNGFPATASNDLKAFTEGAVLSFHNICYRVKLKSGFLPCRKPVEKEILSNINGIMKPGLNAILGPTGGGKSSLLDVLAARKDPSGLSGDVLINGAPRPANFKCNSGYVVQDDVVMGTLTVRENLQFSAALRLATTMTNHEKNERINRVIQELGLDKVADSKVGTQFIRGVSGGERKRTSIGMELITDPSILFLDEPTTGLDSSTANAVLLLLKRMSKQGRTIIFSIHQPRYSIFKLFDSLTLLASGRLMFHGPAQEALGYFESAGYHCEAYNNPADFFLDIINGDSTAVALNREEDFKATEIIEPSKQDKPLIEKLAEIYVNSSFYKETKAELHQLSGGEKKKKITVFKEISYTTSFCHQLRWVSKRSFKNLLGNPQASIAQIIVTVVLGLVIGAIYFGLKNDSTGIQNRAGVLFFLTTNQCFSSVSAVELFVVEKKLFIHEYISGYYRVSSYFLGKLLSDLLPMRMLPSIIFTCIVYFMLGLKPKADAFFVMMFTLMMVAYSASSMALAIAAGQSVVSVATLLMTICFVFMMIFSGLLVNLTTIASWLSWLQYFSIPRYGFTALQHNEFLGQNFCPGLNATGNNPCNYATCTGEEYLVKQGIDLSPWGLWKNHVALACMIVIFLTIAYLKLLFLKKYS

The test addresses Broad substrate specificity ATP-binding cassette transporter ABCG2 (Homo sapiens) (UniProt Q9UNQ0). Description: blockers of JC-1 export by ABCG2 – multiplex with ABCB1, IgMXP3 cells, flow cytometry, primary screen (AID 1325).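 Note: 0% = DMSO and 100% = nicardipine control wells.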 As to conditions: JC-1 efflux, at 6.6 µM, hits give high values. An outline of the steps: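 Times: 10 min at 25 °C | Test system: Two drug-resistant human cell lines, ABCG2 and ABCB1 | Quantity: 3 million cells/mL final, two lines in 1:1 ratio | Signal: Flow cytometry, 530 nm JC-1 signal | Dosing: Compound at 6.6 µM | Controls: Nicardipine and DMSO wells | Reagent: JC-1 as fluorescent efflux pump substrate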
As to `NNc1nc2c(Cl)cccc2s1`, the inhibition is -11.1% (inactive).
Turning to `Cn1cc(CN2CCCC(CO)C2)c(-c2ccc(Oc3ccccc3)cc2)n1` (stereo not drawn), the inhibition was -1.73% (inactive).
Turning to `CC(CCn1cccn1)NC(=O)CCc1nnc(CCc2ccccc2)o1` (stereo not drawn), the inhibition was -0.02% (inactive).
The result for `C/C(=C/C(=O)N1CCN(C)CC1)C(=O)O` reads 4.35% (inactive); that for `CCOc1ccc(CN2CCN(Cc3ccon3)CC2CCO)cc1` (stereo not drawn), -2.99% (inactive); that for `Cc1nc2nc[nH]n2c(=O)c1C/C=C/c1ccccc1`, 0.18% (inactive).
Take `Cc1ccc(NC(=O)C(=O)NCc2ccc(/C=N/NC(=O)c3c(C)nc4cc(C)ccn34)o2)cc1`: the inhibition is 24.5% (inactive).
The value for `c1ccc(-n2nnnc2-c2cccnc2)cc1` was 1.93% (inactive).
On to `CC(=O)N1CCc2cc(Br)cc(S(=O)(=O)CCC(=O)Nc3c(C)n(C)n(-c4ccccc4)c3=O)c21`, for which the inhibition was -0.95% (inactive).
The result for `O=C(NCc1ccccn1)c1cc(Br)ccc1Cl` reads 2.2% (inactive); that for `CCOC(=O)c1ccc(NC(=S)Nc2cc(C)cc(C)n2)cc1`, 11.7% (inactive); that for `CC(C)CCN1C(=O)c2ccc(C(=O)Nc3cccc(S(N)(=O)=O)c3)cc2C1=O`, -4.62% (inactive).
For the molecule `COc1cccc(OC)c1C(=O)Nc1ccc(Cc2ccncc2)cc1`, the inhibition is 1.46% (inactive).
On to `NS(=O)(=O)c1ccc(NC(=O)COC(=O)c2ccco2)cc1`, for which the inhibition was 10% (inactive).
The value for `CN(C)C(=O)c1cccn(Cc2cccc(C(F)(F)F)c2)c1=O` was -0.69% (inactive); that for `CC(=O)NC1C(Oc2ccc(C=O)cc2)OC(COC(C)=O)C(OC(C)=O)C1OC(C)=O` (stereo not drawn) was 0.63% (inactive); that for `Cc1c(Cl)cnc(NC(=O)COC(=O)c2ccc(S(=O)(=O)NCc3ccco3)cc2)c1Cl` was -0.23% (inactive).
As to `CCOc1ccc(NC(=O)c2cc(C)nc3ccccc23)cc1`, the inhibition is 4.37% (inactive).
Take `COc1ccc(C)cc1NC(=S)Nc1ccccc1SC`: the inhibition was 0.21% (inactive).
For `N#C/C(=C/c1ccc(N2CCOCC2)o1)C(=O)N1CCOCC1`, the inhibition is 7.86% (inactive).
Take `S=C(c1ccc(-c2ccccc2)o1)N1CCCCC1`: the inhibition is 1.68% (inactive).
Regarding `CN(Cc1ccccc1)C(=O)CCc1ccccc1`, the inhibition is 1.98% (inactive).
Regarding `Cc1ccc(S(=O)(=O)NCCc2nnc3ccc(SCc4cccnc4)nn23)cc1`, the inhibition was 0.68% (inactive).
The value for `CCn1nc(C)c(/C=N/NC(=O)Cc2ccc(Cl)cc2)c1C` was 9.46% (inactive); that for `CCN(CC)c1ccc([N+](=O)[O-])cc1C(=O)O` was 3.47% (inactive); that for `O=C(Oc1cccc(N2C(=O)C3C4c5ccccc5C(c5ccccc54)C3C2=O)c1)c1ccco1` (stereo not drawn) was 0.99% (inactive).
The result for `O=C(NNC1=NCCC1)c1cccc(S(=O)(=O)N2CCCCC2)c1` reads -6.82% (inactive); that for `CCOc1ccc(C(CC(=O)O)NC(=O)C23CC4CC(CC(C4)C2)C3)cc1OC` (stereo not drawn), -1.01% (inactive).
The result for `CC(CNC(=O)c1ccc(N)cc1)NC(=O)c1ccc(N)cc1` (stereo not drawn) reads -4.01% (inactive); that for `CC(CNc1ccc([N+](=O)[O-])c2cccnc12)Nc1c([N+](=O)[O-])cc(C(F)(F)F)cc1[N+](=O)[O-]` (stereo not drawn), 23.1% (inactive); that for `C/C(N)=C(/C#N)C(=O)COC(=O)C1CCN(C(=O)c2ccc(Cl)cc2)CC1`, 6.63% (inactive).
As for `COCCCNC(=O)/C=C/c1ccc(OCc2c(F)cccc2Cl)cc1`, the inhibition was 3.58% (inactive).
Turning to `O=C(/C=C/c1cccc([N+](=O)[O-])c1)NCCSCc1ccco1`, the inhibition was 51.1% (inactive).
For the molecule `CCOC(=O)C1=C(CC)Nc2ccccc2N=C1N`, the inhibition is 0.61% (inactive).
As to `CCCOC(=O)Nc1sc2c(c1C(=O)OCC)CCC2`, the inhibition is 31.4% (inactive).
Turning to `Brc1ccc(-c2csc(N/N=C/c3cccnc3)n2)cc1`, the inhibition was -0.01% (inactive).
Turning to `CCNC(=O)CC1C(=O)N(c2ccc(OC)cc2)C(=S)N1CCc1ccncc1` (stereo not drawn), the inhibition is -0.76% (inactive).
The value for `COc1ccc(C2(CNC(=O)Cc3ccc(OC)c(OC)c3)CCCC2)cc1` was 2.77% (inactive); that for `CC1(C)CC(=O)C2=C(C1)Nc1cc(C(=O)c3ccccc3)ccc1NC2c1ccccn1` (stereo not drawn) was 1.87% (inactive); that for `COc1ccc(C(=O)COC(=O)c2nn(C)c(=O)c3ccccc23)c(OC)c1` was 8.17% (inactive).
As for `CC(C)n1c(-c2ccncc2)n[nH]c1=S`, the inhibition is 0.69% (inactive).
Consider `COc1cc(NC(=O)c2cccnc2SC)cc(OC)c1`, for which the inhibition is 11.7% (inactive).
In the case of `COCCCNC(=O)CNC(=S)N(Cc1cc(OC)c(OC)c(OC)c1)C1CCCC1`, the inhibition was -0.12% (inactive).
For `COc1ccc(C)cc1NC(=O)Nc1ccccc1SC`, the inhibition is 13.2% (inactive).
Turning to `Cc1c(Cl)cccc1NC(=S)N(Cc1ccccc1)Cc1cccnc1`, the inhibition was 3.04% (inactive).
Regarding `O=C(COC(=O)c1ccccc1)Nc1cccc(S(=O)(=O)N2CCOCC2)c1`, the inhibition was 8.84% (inactive).
In the case of `Cc1cc(C(=O)N/N=C\C(Br)=C\c2ccccc2)c(C)o1`, the inhibition is 2.48% (inactive).
For `Cc1nc(N)c(Br)c(C)c1Br`, the inhibition was 2.8% (inactive).
Take `CC(C)(C)C(=O)CN1C2=NCCN2c2ccccc21`: the inhibition is 2.76% (inactive).
As to `O=C(Cn1cc(C(F)(F)F)ccc1=O)N/N=C/c1ccc(Cl)cc1Cl`, the inhibition is -1.56% (inactive).
Regarding `O=C(NC1CCN(Cc2ccccc2)CC1)c1cc(Br)c(Br)[nH]1`, the inhibition was 4.52% (inactive).
`CCN=c1sc(C(=O)Nc2ccccc2)c(C)n1CC`: the inhibition was 3.73% (inactive).
As to `C=CCNC(=O)/C=C/c1ccc(C(C)C)cc1`, the inhibition is 3.56% (inactive).
As to `S=c1[nH]nc(NCCc2ccccc2)s1`, the inhibition is 0.35% (inactive).
Turning to `CCOC(=O)CNc1nc2ccccc2n2c(C)nnc12`, the inhibition was 4.58% (inactive).
For `O=c1c(-c2ccccc2)coc2cc(O)ccc12`, the inhibition was 2.5% (inactive).
Turning to `CC1(C)CC(=O)c2c(n(S(=O)(=O)c3ccccc3)c3ccc(NS(=O)(=O)c4ccccc4)cc23)C1`, the inhibition is -0.92% (inactive).
As for `COc1ccc(CN(C)C(C)C(=O)NC2CCCc3ccccc32)cc1` (stereo not drawn), the inhibition was 6.36% (inactive).
Take `Cn1nc(C(F)(F)F)c2cc(C(=O)N3CCOCC3)sc21`: the inhibition was 0.03% (inactive).
In the case of `CN1C(=O)/C(=C/C=C2\SCCN2C)OC1=S`, the inhibition is -0.91% (inactive).
In the case of `CCCCc1ccc(S(N)(=O)=O)cc1`, the inhibition is 3.23% (inactive).
The result for `Cc1c(Cc2ccccc2)c(=O)oc2cc(OCC(N)=O)ccc12` reads 0.67% (inactive); that for `CSc1ccc(CN2C(=O)NC3(CCCCCC3)C2=O)cc1`, -1.59% (inactive).
Take `COc1ccc(N2C(=O)/C(=C\c3ccco3)N=C2SCC(N)=O)cc1Cl`: the inhibition was 0.72% (inactive).
For `CCC1CCCCN1C(=S)Nc1ccc(SC(F)F)cc1` (stereo not drawn), the inhibition is 0% (inactive).
In the case of `O=C(N/C(=C\c1ccc(F)cc1)C(=O)N1CCCCCC1)c1ccccc1`, the inhibition was 0.94% (inactive).
For the molecule `COc1ccc(-n2c(C)cc(C(=O)CSc3nnc(-c4cccs4)o3)c2C)cc1`, the inhibition was 4.95% (inactive).
The result for `COc1ccccc1NC(=O)/C=C/C(=O)O` reads 3.21% (inactive); that for `Cc1ccc(NC(=O)C2(N3CCC3=O)CCCCC2)cc1`, 0.01% (inactive); that for `CCC(C(=O)OCC(=O)Nc1ccccc1-c1ccccc1)c1ccccc1` (stereo not drawn), 3.04% (inactive).
For `O=C(NCCCN1CCOCC1)c1ccc([N+](=O)[O-])cc1[N+](=O)[O-]`, the inhibition was 1.56% (inactive).
As for `Clc1ccc(-c2ncc3ccccn23)c(Cl)c1`, the inhibition was -0.33% (inactive).
The value for `COc1ccc(Cl)cc1N(CC(=O)N/N=C/c1ccc(OCC(N)=O)cc1)S(C)(=O)=O` was 8.83% (inactive).
With `COc1ccc(C)cc1NC(=O)C(Sc1ccccc1)c1ccccc1` (stereo not drawn), the inhibition is 91.6% (active).
Regarding `C=CCC1(CC=C)CCCN1C(=O)CC1C(=O)NCCN1Cc1ccccc1OC` (stereo not drawn), the inhibition is 4.22% (inactive).
In the case of `O=C(COc1ccc(S(=O)(=O)N2CCCCC2)cc1)NCc1ccccn1`, the inhibition was 1.47% (inactive).
On to `Cc1nn(CC(=O)Nc2ccc3c(c2)OCO3)c(C)c1[N+](=O)[O-]`, for which the inhibition is 11.5% (inactive).
For the molecule `CC(C)NC(=S)NN=C1CCCCCCCCCCC1`, the inhibition is 5.8% (inactive).
`COc1cccc(/C(C)=N/Nc2ncc(Cl)cc2Cl)c1`: the inhibition was 16.5% (inactive).
As to `Cc1ccc(OCC(=O)NNC(=S)NCc2ccccc2)cc1`, the inhibition was -1.33% (inactive).
Regarding `COc1ccccc1CN(C)c1nnnn1-c1ccccc1`, the inhibition is -0.06% (inactive).
Regarding `COC(=O)Cc1csc(/N=C/c2c(O)n(-c3cccc(C(F)(F)F)c3)c(=O)c3ccccc23)n1`, the inhibition was -1.85% (inactive).
In the case of `Cn1c(CCC(=O)OCC(=O)NCc2ccccc2Cl)nc(=O)c2ccccc21`, the inhibition was 1.08% (inactive).
As for `Cc1cc(C)cc(NC(=O)Cn2cnc3c(nnn3Cc3ccc(F)cc3)c2=O)c1`, the inhibition was 0.29% (inactive).
The result for `CC(Sc1nc2cc(Cl)ccc2s1)C(=O)Nc1ccc2c(c1)OCO2` (stereo not drawn) reads 0% (inactive).
For `COC(=O)c1ccc(CSc2nncn2N)cc1`, the inhibition was -1.84% (inactive).
`O=C(O/N=C(/c1ccccc1)c1ccncc1)c1ccccc1[N+](=O)[O-]`: the inhibition was 4.1% (inactive).
Consider `CCO/N=C(/C)c1c(O)cc(-c2ccccc2)n(-c2ccccc2)c1=O`, for which the inhibition was 32.1% (inactive).
As for `C/C(=N/O)c1ccc(N2C(=O)C3C4C=CC(C3C2=O)C2C3C(=O)N(c5ccc(/C(C)=N/O)cc5)C(=O)C3C42)cc1` (stereo not drawn), the inhibition is -1.72% (inactive).
For `C=CCNC(=O)CC12CC3CC(C1)CC(CC(=O)NCC=C)(C3)C2`, the inhibition was 0.78% (inactive).
As to `O=C(NCc1ccccc1Cl)C1CCC(CNc2c(N3CCCCC3)c(=O)c2=O)CC1` (stereo not drawn), the inhibition is 0% (inactive).
For the molecule `CCN1CCN(C(=O)CN(C)S(=O)(=O)c2ccc3ccccc3c2)CC1`, the inhibition is 0.1% (inactive).
Consider `COc1cccc(C2CC(c3ccccc3)=NN2S(=O)(=O)c2ccccc2)c1OC` (stereo not drawn), for which the inhibition is 5.72% (inactive).
